ChEMBL document CHEMBL1151705, “Novel azalides derived from 16-membered macrolides. Part II: Isolation of the linear 9-formylcarboxylic acid and its sequential macrocyclization with an amino alcohol or an azidoamine” (2008)
Values after ≈ are worked out from the molar mass of the structure shown.

How the values were obtained:
Assay type in all cases: functional
Streptococcus pneumoniae [1] = assay: Antimicrobial activity against Streptococcus pneumoniae 6 constitutively expressing ermB after 20 hrs by agar dilution method; details: Streptococcus pneumoniae, 20 h; read-out: MIC
Procedure, shortened: (§1)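 Streptococci, H. influenzae and M. catarrhalis were precultured on blood agar plates. Suspensions of about 10⁶ CFU/ml were inoculated onto sensitivity disk agar supplemented with 5% horse blood and incubated at 37 °C for 20 h. MIC was read as the lowest drug concentration with no visible growth.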

Haemophilus influenzae [2] = assay: Antimicrobial activity against drug-susceptible Haemophilus influenzae 3 after 20 hrs by agar dilution method; details: Haemophilus influenzae, 20 h; read-out: MIC; procedure, shortened: as §1
Staphylococcus aureus [3] = assay: Antimicrobial activity against drug-susceptible Staphylococcus aureus 3 after 20 hrs by agar dilution method; details: Staphylococcus aureus, 20 h; read-out: MIC
Procedure, shortened: (§2)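 Agar dilution MIC. S. aureus seed culture was grown in sensitivity test broth. Cell suspension (about 10⁶ CFU/ml) was inoculated onto sensitivity disk agar with 5% horse blood and incubated at 37 °C for 20 h. MIC was the lowest drug concentration that prevented visible growth.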

Moraxella catarrhalis [4] = assay: Antimicrobial activity against drug-susceptible Moraxella catarrhalis 2 after 20 hrs by agar dilution method; details: Moraxella catarrhalis, 20 h; read-out: MIC; procedure, shortened: as §1
Streptococcus pyogenes [5] = assay: Antimicrobial activity against Streptococcus pyogenes 2 constitutively expressing ermB after 20 hrs by agar dilution method; procedure, shortened: as §1
Streptococcus pneumoniae [6] = assay: Antimicrobial activity against Streptococcus pneumoniae 4 constitutively expressing ermB after 20 hrs by agar dilution method; details: Streptococcus pneumoniae, 20 h; read-out: MIC; procedure, shortened: as §1
Haemophilus influenzae [7] = assay: Antimicrobial activity against drug-susceptible Haemophilus influenzae 1 after 20 hrs by agar dilution method; details: Haemophilus influenzae, 20 h; read-out: MIC; procedure, shortened: as §1
Streptococcus pneumoniae [8] = assay: Antimicrobial activity against Streptococcus pneumoniae 9 expressing mefA after 20 hrs by agar dilution method; details: Streptococcus pneumoniae, 20 h; read-out: MIC; procedure, shortened: as §1
Staphylococcus aureus [9] = assay: Antimicrobial activity against Staphylococcus aureus 6 expressing inducible ermB after 20 hrs by agar dilution method; procedure, shortened: as §2
Streptococcus pneumoniae [10] = assay: Antimicrobial activity against Streptococcus pneumoniae 5 constitutively expressing ermB/mefA after 20 hrs by agar dilution method; details: Streptococcus pneumoniae, 20 h; read-out: MIC; procedure, shortened: as §1
Moraxella catarrhalis [11] = assay: Antimicrobial activity against drug-susceptible Moraxella catarrhalis 1 after 20 hrs by agar dilution method; procedure, shortened: as §1
Streptococcus pneumoniae [12] = assay: Antimicrobial activity against drug-susceptible Streptococcus pneumoniae DP1 Type1 after 20 hrs by agar dilution method; details: Streptococcus pneumoniae, 20 h; read-out: MIC; procedure, shortened: as §1
Streptococcus pneumoniae [13] = assay: Antimicrobial activity against Streptococcus pneumoniae 10 expressing mefA after 20 hrs by agar dilution method; details: Streptococcus pneumoniae, 20 h; read-out: MIC; procedure, shortened: as §1
Staphylococcus aureus [14] = assay: Antimicrobial activity against Staphylococcus aureus 4 constitutively expressing ermA after 20 hrs by agar dilution method; procedure, shortened: as §2
Streptococcus pyogenes [15] = assay: Antimicrobial activity against drug-susceptible Streptococcus pyogenes 1 after 20 hrs by agar dilution method; details: Streptococcus pyogenes, 20 h; read-out: MIC; procedure, shortened: as §1
Streptococcus pneumoniae [16] = assay: Antimicrobial activity against Streptococcus pneumoniae 7 expressing inducible ermB after 20 hrs by agar dilution method; details: Streptococcus pneumoniae, 20 h; read-out: MIC; procedure, shortened: as §1
Streptococcus pneumoniae [17] = assay: Antimicrobial activity against drug-susceptible Streptococcus pneumoniae 3 after 20 hrs by agar dilution method; details: Streptococcus pneumoniae, 20 h; read-out: MIC; procedure, shortened: as §1
Staphylococcus aureus [18] = assay: Antimicrobial activity against drug-susceptible Staphylococcus aureus 209P JC-1 after 20 hrs by agar dilution method; details: Staphylococcus aureus, 209P, 20 h; read-out: MIC; procedure, shortened: as §2
Haemophilus influenzae [19] = assay: Antimicrobial activity against drug-susceptible Haemophilus influenzae 2 after 20 hrs by agar dilution method; details: Haemophilus influenzae, 20 h; read-out: MIC; procedure, shortened: as §1
Streptococcus pyogenes [20] = assay: Antimicrobial activity against Streptococcus pyogenes 3 expressing mefA after 20 hrs by agar dilution method; details: Streptococcus pyogenes, 20 h; read-out: MIC; procedure, shortened: as §1
Staphylococcus aureus [21] = assay: Antimicrobial activity against drug-susceptible Staphylococcus aureus 2 after 20 hrs by agar dilution method; details: Staphylococcus aureus, 20 h; read-out: MIC; procedure, shortened: as §2
Haemophilus influenzae [22] = assay: Antimicrobial activity against drug-susceptible Haemophilus influenzae 4 after 20 hrs by agar dilution method; details: Haemophilus influenzae, 20 h; read-out: MIC; procedure, shortened: as §1
Streptococcus pneumoniae [23] = assay: Antimicrobial activity against Streptococcus pneumoniae 8 expressing inducible ermB after 20 hrs by agar dilution method; procedure, shortened: as §1
Staphylococcus aureus [24] = assay: Antimicrobial activity against Staphylococcus aureus 5 expressing inducible ermB after 20 hrs by agar dilution method; details: Staphylococcus aureus, 20 h; read-out: MIC; procedure, shortened: as §2
Streptococcus pneumoniae [25] = assay: Antimicrobial activity against drug-susceptible Streptococcus pneumoniae 2 after 20 hrs by agar dilution method; details: Streptococcus pneumoniae, 20 h; read-out: MIC; procedure, shortened: as §1
[26] = Moraxella catarrhalis, 20 h, read-out: MIC
[27] = Streptococcus pneumoniae, 20 h, read-out: MIC

Row | SMILES | MIC (Streptococcus pneumoniae [1]) [µg/mL] | MIC (Haemophilus influenzae [2]) [µg/mL] | MIC (Staphylococcus aureus [3]) [µg/mL] | MIC (Moraxella catarrhalis [4]) [µg/mL] | MIC (Streptococcus pyogenes [5]) [µg/mL] | MIC (Streptococcus pneumoniae [6]) [µg/mL] | MIC (Haemophilus influenzae [7]) [µg/mL] | MIC (Streptococcus pneumoniae [8]) [µg/mL] | MIC (Staphylococcus aureus [9]) [µg/mL] | MIC (Streptococcus pneumoniae [10]) [µg/mL] | MIC (Streptococcus pneumoniae [12]) [µg/mL] | MIC (Streptococcus pneumoniae [13]) [µg/mL] | MIC (Staphylococcus aureus [14]) [µg/mL] | MIC (Streptococcus pyogenes [15]) [µg/mL] | MIC (Streptococcus pneumoniae [16]) [µg/mL] | MIC (Streptococcus pneumoniae [17]) [µg/mL] | MIC (Staphylococcus aureus [18]) [µg/mL] | MIC (Haemophilus influenzae [19]) [µg/mL] | MIC (Streptococcus pyogenes [20]) [µg/mL] | MIC (Staphylococcus aureus [21]) [µg/mL] | also measured
1 | CCOC(=O)[C@H]1[C@H](C)O[C@@H](O[C@H]2[C@H](N(C)C)[C@@H](O)[C@H](O[C@H]3[C@@H](CC=O)C[C@@H](C)[C@@H](O)CN(C)CCC(CCCc4cnc5ccccc5c4)NC(=O)C[C@@H](OC(=O)CC)[C@@H]3OC)O[C@@H]2C)C[C@@]1(C)O (mixture of isomers) | > 128 | 8 | 0.25 | 2 | > 128 | > 128 | 32 | 0.06 | 0.5 | > 128 | 0.03 | 0.06 | > 128 | 0.13 | 16 | 0.06 | 0.5 | 1 | 0.5 | 1 | MIC (Moraxella catarrhalis [11]): 2 µg/mL; MIC (Haemophilus influenzae [22]): 16 µg/mL; MIC (Streptococcus pneumoniae [23]): 64 µg/mL; MIC (Staphylococcus aureus [24]): 0.5 µg/mL; MIC (Streptococcus pneumoniae [25]): 0.06 µg/mL
2 | CCOC(=O)[C@H]1[C@H](C)O[C@@H](O[C@H]2[C@H](N(C)C)[C@@H](O)[C@H](O[C@H]3[C@@H](CC=O)C[C@@H](C)[C@@H](O)CN(C)CCC[C@@H](C/C=C/c4ccnc5ccccc45)OC(=O)C[C@@H](OC(=O)CC)[C@@H]3OC)O[C@@H]2C)C[C@@]1(C)O | > 128 | 16 (≈ 16.2 µM) | 0.25 (≈ 0.253 µM) | 4 (≈ 4.06 µM) | > 128 | > 128 | 64 (≈ 64.9 µM) | 0.13 (≈ 0.132 µM) | 0.5 (≈ 0.507 µM) | > 128 | 0.13 (≈ 0.132 µM) | 0.13 (≈ 0.132 µM) | > 128 | 0.25 (≈ 0.253 µM) | 32 (≈ 32.4 µM) | 0.06 (≈ 0.0608 µM) | 0.5 (≈ 0.507 µM) | 8 (≈ 8.11 µM) | 0.5 (≈ 0.507 µM) | 1 (≈ 1.01 µM) | MIC (Moraxella catarrhalis [11]; [26]): 2 µg/mL (≈ 2.03 µM); MIC (Haemophilus influenzae [22]): 16 µg/mL (≈ 16.2 µM); MIC (Streptococcus pneumoniae [23]; [27]): 32 µg/mL (≈ 32.4 µM); MIC (Staphylococcus aureus [24]): 0.25 µg/mL (≈ 0.253 µM); MIC (Streptococcus pneumoniae [25]): 0.13 µg/mL (≈ 0.132 µM)
3 | CCOC(=O)[C@H]1[C@H](C)O[C@@H](O[C@H]2[C@H](N(C)C)[C@@H](O)[C@H](O[C@H]3[C@@H](CC=O)C[C@@H](C)[C@@H](O)CN(C)CC(/C=C/Cc4ccc5ncccc5c4)CCOC(=O)C[C@@H](OC(=O)CC)[C@@H]3OC)O[C@@H]2C)C[C@@]1(C)O (stereo not given in full) | 128 (≈ 130 µM) | 8 (≈ 8.11 µM) | 0.13 (≈ 0.132 µM) | 1 (≈ 1.01 µM) | > 128 | > 128 | 32 (≈ 32.4 µM) | 0.015 (≈ 0.0152 µM) | 0.25 (≈ 0.253 µM) | > 128 | 0.015 (≈ 0.0152 µM) | 0.015 (≈ 0.0152 µM) | > 128 | 0.03 (≈ 0.0304 µM) | 2 (≈ 2.03 µM) | 0.015 (≈ 0.0152 µM) | 0.13 (≈ 0.132 µM) | 2 (≈ 2.03 µM) | 0.25 (≈ 0.253 µM) | 0.25 (≈ 0.253 µM) | MIC (Moraxella catarrhalis [11]; [26]): 1 µg/mL (≈ 1.01 µM); MIC (Haemophilus influenzae [22]): 8 µg/mL (≈ 8.11 µM); MIC (Streptococcus pneumoniae [23]; [27]): 2 µg/mL (≈ 2.03 µM); MIC (Staphylococcus aureus [24]): 0.13 µg/mL (≈ 0.132 µM); MIC (Streptococcus pneumoniae [25]): 0.03 µg/mL (≈ 0.0304 µM)
